{
  "source": "ChEMBL document CHEMBL1155046",
  "about": "“Chemical constituents of Aristolochia constricta: antispasmodic effects of its constituents in guinea-pig ileum and isolation of a diterpeno-lignan hybrid” (2008)",
  "key": {"[1]": {"test_system": "Ileum", "test": "Antispasmodic activity in guinea pig ileum assessed as inhibition of acetylcholine-induced smooth muscle contraction", "assay_type": "functional, Cavia porcellus", "in_short": "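Ileum from male albino guinea pigs (300-450 g) in Krebs-Henseleit solution, 1 g tension, 10 mL bath, 38.5 °C, 95% O2/5% CO2. After 0.5 h equilibration, checked with 3 µM ACh three times. Samples (10, 30, 100 µM) added noncumulatively 20 min before 3 µM ACh. Contraction recorded isotonically, expressed as % of untreated ACh height. IC50 calculated. Mean ± SEM, 4-5 animals. DMSO <1% final.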"}, "[2]": {"test_system": "Ileum", "test": "Antispasmodic activity in guinea pig ileum assessed as inhibition of electrically-induced smooth muscle contraction", "assay_type": "functional, Cavia porcellus", "in_short": "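Male albino guinea-pig ileum (300-450 g) held under 1 g tension in Krebs-Henseleit at 38.5 °C, gassed 95% O2/5% CO2. Transmural stimulation through platinum ring electrodes: supramaximal 38.6 V, 0.2 Hz, 0.3 ms square pulses. Once twitch was stable, compounds added cumulatively at 10, 30, 100 µM. Isotonic recording, contraction as % of control. IC50 calculated. Mean ± SEM from 4-5 animals. DMSO vehicle <1% final.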"}},
  "data": [
    {"smiles": "COc1cc(C[C@H]2C(=O)OC[C@@H]2Cc2ccc3c(c2)OCO3)ccc1O", "values": [
      {"measurement": "IC50", "setting": "[1]", "result": 26.8, "unit": "µM"},
      {"measurement": "IC50", "setting": "[2]", "result": 58.3, "unit": "µM"}
    ]},
    {"smiles": "COc1cc2c(cc1C)C(=O)CCC2C", "note": "(single isomer, unassigned; (+))", "values": [
      {"measurement": "IC50", "setting": "[1]", "result": 89.8, "unit": "µM"},
      {"measurement": "IC50", "setting": "[2]", "result": "> 100", "unit": "µM"}
    ]},
    {"smiles": "O=C1OC[C@H](Cc2ccc3c(c2)OCO3)[C@H]1Cc1ccc2c(c1)OCO2", "note": "[HINOKININ]", "values": [
      {"measurement": "IC50", "setting": "[1]", "result": 27.3, "unit": "µM"},
      {"measurement": "IC50", "setting": "[2]", "result": 69.8, "unit": "µM"}
    ]},
    {"smiles": "C=C1C[C@@]23CC[C@H]4[C@@](C)(CCC[C@]4(C)C(=O)O)[C@@H]2CCC1C3", "values": [
      {"measurement": "IC50", "setting": "[1]", "result": 25.4, "unit": "µM"},
      {"measurement": "IC50", "setting": "[2]", "result": 28.2, "unit": "µM"}
    ]},
    {"smiles": "CC1(C)CCC[C@]2(C)[C@@H]1CC[C@@]13C[C@H](CC[C@H]12)[C@@](O)(CO)C3", "values": [
      {"measurement": "IC50", "setting": "[1]", "result": "> 100", "unit": "µM"},
      {"measurement": "IC50", "setting": "[2]", "result": "> 100", "unit": "µM"}
    ]},
    {"smiles": "COc1cccc2c1cc([N+](=O)[O-])c1c(C(=O)O)cc3c(c12)OCO3", "note": "[ARISTOLOCHIC ACID]", "values": [
      {"measurement": "IC50", "setting": "[1]", "result": "> 100", "unit": "µM"},
      {"measurement": "IC50", "setting": "[2]", "result": 64, "unit": "µM"}
    ]},
    {"smiles": "CC1(C)CCC[C@]2(C)[C@@H]1CC[C@]13C=C(COC4OC[C@H](Cc5ccc6c(c5)OCO6)[C@H]4Cc4ccc5c(c4)OCO5)[C@@H](CC[C@H]12)C3", "note": "(some centres undefined)", "values": [
      {"measurement": "IC50", "setting": "[1]", "result": "> 100", "unit": "µM"},
      {"measurement": "IC50", "setting": "[2]", "result": "> 100", "unit": "µM"}
    ]},
    {"smiles": "COc1cc(C[C@H]2CO[C@@H](O)[C@@H]2Cc2ccc3c(c2)OCO3)ccc1O", "values": [
      {"measurement": "IC50", "setting": "[1]", "result": 39.5, "unit": "µM"},
      {"measurement": "IC50", "setting": "[2]", "result": 52.8, "unit": "µM"}
    ]},
    {"smiles": "COc1ccc(CCN(C)CCCC(C#N)(c2ccc(OC)c(OC)c2)C(C)C)cc1OC", "note": "(centres undefined) [VERAPAMIL]", "values": [
      {"measurement": "IC50", "setting": "[1]", "result": 0.28, "unit": "µM"},
      {"measurement": "IC50", "setting": "[2]", "result": 0.25, "unit": "µM"}
    ]},
    {"smiles": "O[C@H]1OC[C@H](Cc2ccc3c(c2)OCO3)[C@H]1Cc1ccc2c(c1)OCO2", "values": [
      {"measurement": "IC50", "setting": "[1]", "result": 23.6, "unit": "µM"},
      {"measurement": "IC50", "setting": "[2]", "result": 51.6, "unit": "µM"}
    ]},
    {"smiles": "CC1(C)CCC[C@]2(C)[C@@H]1CC[C@]13C=C(CO)[C@@H](CC[C@H]12)C3", "values": [
      {"measurement": "IC50", "setting": "[1]", "result": "> 100", "unit": "µM"},
      {"measurement": "IC50", "setting": "[2]", "result": 34.1, "unit": "µM"}
    ]},
    {"smiles": "OC[C@H](Cc1ccc2c(c1)OCO2)[C@H](CO)Cc1ccc2c(c1)OCO2", "note": "[DIHYDROCUBEBIN]", "values": [
      {"measurement": "IC50", "setting": "[1]", "result": 40.4, "unit": "µM"},
      {"measurement": "IC50", "setting": "[2]", "result": "> 100", "unit": "µM"}
    ]}
  ]
}
